Source: ChEMBL document CHEMBL3351517, “Psychrophilins E-H and versicotide C, cyclic peptides from the marine-derived fungus Aspergillus versicolor ZLN-60” (J Nat Prod, 2014)
Calls of active or inactive are those of the source. No cut-off for these calls is given here. Positions of bridges follow the written chain, without caps; N, C: chain ends. Non-standard residues stand in square brackets, D forms with d. Residues, ends and D or L forms follow the SMILES beside them. NMeW = CN[C@@H](Cc1c[nH]c2ccccc12)C(=O)O; 2Abz = Nc1ccccc1C(=O)O

Key:
Type in all cases: functional, cell-based
[1] = tested on: SMMC-7721; test: Cytotoxicity against human SMMC7721 cells by SRB assay
[2] = tested on: HeLa; test: Cytotoxicity against human HeLa cells by SRB assay
[3] = tested on: A549; test: Cytotoxicity against human A549 cells by SRB assay
[4] = tested on: HepG2; test: Lipid-lowering activity in human HepG2 cells assessed as reduction in oleic acid-elicited intracellular lipid accumulation at 10 uM after 6 hrs by Oil Red O staining method
Outline: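 HepG2 cells were kept in DMEM with 10% FBS and penicillin/streptomycin (100 μg/mL). At 70−80% confluence, cells were loaded with oleic acid (100 μM in DMEM) for 12 h. They were then exposed to test agent (10 μM) in DMEM/100 μM oleic acid for a further 6 h. Simvastatin served as positive control and DMEM/oleic acid as blank. Lipid was read by Oil Red O staining.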

Row | Structure (SMILES) | IC50 [1] [µM] | IC50 [2] [µM] | IC50 [3] [µM] | Activity [4]
1 | CC(=O)N(C)[C@H]1Cc2cn(c3ccccc23)C(=O)c2ccccc2NC(=O)[C@@H]2CCCN2C1=O (Ac-[NMeW]-Pro-[2Abz]; lactam 1-C) | > 100 | > 100 | > 100 | –
2 | CC(=O)N(C)[C@@H]1C(=O)N2CCC[C@H]2C(=O)Nc2ccccc2C(=O)n2cc(c3ccccc32)[C@H]1O | > 100 | > 100 | > 100 | Active
3 | CC(=O)N[C@H]1Cc2cn(c3ccccc23)C(=O)c2ccccc2NC(=O)[C@@H]2CCCN2C1=O (Ac-Trp-Pro-[2Abz]; lactam 1-C) | > 100 | > 100 | > 100 | –
4 | CC(=O)N(C)[C@@H]1C(=O)N2CCC[C@H]2C(=O)Nc2ccccc2C(=O)n2cc(c3c(O)cccc32)[C@H]1O | > 100 | > 100 | > 100 | –
